# Laboratory results as given in the RNAGym collection of RNA variant scans (doi:10.1126/science.aae0568).
# Variants at the floor of the assay were thinned out.
# B1: tRNA (parent)
# chain: GUUCCGUUGGCGUAAUGGUAACGCGUCUCCCUCCUAAGGAGAAGACUGCGGGUUCGAGUCCCGUACGGAACG
# Variants of: B1
# Test: yeast fitness relative to wild type (ratio to wild type); higher = fitter; tRNA-Arg(CCU), competitive growth, 37 C, YPD
# Method in brief: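 Changes in genotype frequencies gave Darwinian fitness relative to wild type. Frequencies were read by 100-nucleotide paired-end sequencing of gene amplicons before and after pooled Saccharomyces cerevisiae strains, carrying tRNA-Arg(CCU) gene variants at the native locus, were competed in YPD at 37°C for 24 hours in six replicates. A genotype was kept only with ≥ 100 starting reads, and estimates < 0.5 were set to 0.5.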
row,Variant,yeast fitness
1,GUUCCGUUGGAGUAAUGGUAACGCAUCUCCCUCCUAAGGAGAAGACUGCGGGUUCGAGUCCCGUACGGAACG [C11A G25A],0.572
2,GUUCCGUUGGAAUAAAGGUAACCCGUCUCCCUCCUAAGGAGAAGACUGCGGGUUCGAGUCCCGUACGGAACG [C11A G12A U16A G23C],≤ 0.5
3,GUUCCGUUGGAGUAAUGAUAACGCGUCUCCCUCCUGAGGAGCAGACUGCGGGUUCGAGUCCCGUAUGGAACG [C11A G18A A36G A42C C66U],0.658
4,GUUCCGUUGGAGUAAUGGUAACGCCUCUUCCUCCUAAGGAGAAGACUGCGGGUUCGAGUCCCGUCCGGAUCG [C11A G25C C29U A65C A70U],0.541
5,GUUCCGUUGGAGUAAUGGUAACGCGUCUCCCUCCUAAGAAGAAGACUGCGGGUUCGAGUCCAGUACGGAACG [C11A G39A C62A],≤ 0.5
6,GUUCCGUUGGAGUAAUGGUAACGCGUCUCCCUCCUAAGGAGAAGACUGCGGGUUCGAGUCCCGUACUGAACG [C11A G67U],0.584
7,GUUCCGUUGGAGUAAUGGUAACACGUCUCCCCCCUAAGGAGAAGACCGCGGGUUCGAGUCCCGUACGGAACG [C11A G23A U32C U47C],≤ 0.5
8,GUUCCGUUGGAGUAAUGGUAACGCGUCUCCCUCCUAAGGAGAAGACUGCGCGUUCGAGUCCCGUAGGGAACG [C11A G51C C66G],0.713
9,GUUCCGUUGGAAUAAUGGUAACGCGUCUUCCUCCUAAGGAGAAGACUACAGGUUCGAGUCCCGUACGGAACG [C11A G12A C29U G48A G50A],≤ 0.5
10,GUUCCGUUGGAGUAAUCGUAACGCGUCUCCCUCCUAAGGAGAGGACUGCGGGUUCGAGUCCCGUACGGAACG [C11A G17C A43G],≤ 0.5
11,GUUCCGUUGGAGUAAUGGUAACGCGUCUCCCUCCUAAGGAGAAGAUUGCGGGUUCGCGUCCCGUAAGGAACG [C11A C46U A57C C66A],≤ 0.5
12,GUUCCGUUGGAGUAAUGGUAACGCGUCUCCCUCCUAAGGAGAAGACUACGGGUUUGAGUCCCGUACGGAACG [C11A G48A C55U],≤ 0.5
13,GUUCCGUUGGAGUAAUGGUAACCCGUCUCCCUCCUAAGGAGUAGACUGCGGGUUCGAGUCCCGUACGGAACG [C11A G23C A42U],≤ 0.5
14,GUUCCGUUGGAGUAAUGGUAACGCGUCUCCCUCCUAAGGAGAAGACUGCGGGUUCGAGUCCCGUACAGAGCG [C11A G67A A70G],0.562
15,GUUCCGUUGGAGUAAUGGUAACGCGUCUCCCUCCUAAGGAGAAGACUGCGGGUUCGAGUCUCGUACGGACCG [C11A C61U A70C],≤ 0.5
16,GUUCCGUUGGAGAAAUGGUAACGCGUCUCCCUCCUAAGGAGAAGACUGCGGGUUCGAGUCCCGUACGGAACG [C11A U13A],0.603
17,GUUCCGUUGGAGUAAUGGUAACGCGUCUCCCUCCUAAGGAGAAGACUGCGGGUUCGAGUGCCGUUCGGAACG [C11A C60G A65U],≤ 0.5
18,GUUCCGUUGGAGUAAUGGUAACGCGUCUCCCUCCUAAAGAGAAGACUGCGGGAUCGAGUCCCGUACGGAACG [C11A G38A U53A],0.543
19,GUUCCGUUGGAGUAAUGGUAACCCGUCUCCCUUCUAAGGAGAUGCCUGCGGGUUCGAAUCCCGUACGGCACG [C11A G23C C33U A43U A45C G58A A69C],≤ 0.5

row,Variant,yeast fitness
1,GUUCCGUUGGAGUAAUGGUAACGCGUCUCCCUCCUAAGGAAAAGACUGCGGGUUCGAGUCCCGUACUCAACG [C11A G41A G67U G68C],0.567
2,GUUCCGUUGGAGUAAUGGUAACUCGUCUCCCUCCUUAGGAGAAGACUGCGGGUUCGAGUCCCGUACGGAACG [C11A G23U A36U],≤ 0.5
3,GUUCCGUUGGAGUAAUGGUAACCCGUCUCCCUCCUAAGCAGAAGACUGCGGGUUCGAGUCAGGUUCGGAACG [C11A G23C G39C C61A C62G A65U],≤ 0.5
4,GUUCCGUUGGAGUAAUGGUAACGCGUCUCCCUCCUAAGGAGAAGACUGCGAGUUCGAGUCCCGUACGGAACG [C11A G51A],0.618
5,GUUCCGUUGGAGUAAUAGUAACGCGUCUCCCUUCUAAGGAGAAGACUGCGGGUUCGAGUCCCGUACGGACCG [C11A G17A C33U A70C],≤ 0.5
6,GUUCCGUUGGAGUAAUGGUAACGCGUCUCCCUCCUAAGGAGAAGACUGCCGGUUCGAGUCACGUACGGGACG [C11A G50C C61A A69G],≤ 0.5
7,GUUCCGUUGGACUAAUGGUAACGCGUCUCCCUCCUAAGGAGAAGACUGCGGGUUCGAGUCCCAUACGGAACG [C11A G12C G63A],≤ 0.5
8,GUUCCGUUGGAGUAAUGGUAACGCGUCUCCCUCCUAAGGAGAAGACUGAGGGUUCGAGUCCCGUAUGGAACG [C11A C49A C66U],≤ 0.5
9,GUUCCGUUGGAGUAAUGGUAACGCGUCUCCCUCCUAAGGAGAAGACUGCGGGUUCGAGUCCGGUACGGAUCG [C11A C62G A70U],0.542
10,GUUCCGUUGGAGAAAUGGUUACGCGUCUGCCUCCUGAGGAGAAGAUUGCGGGUUCGAAUCCCGUACGGAACG [C11A U13A A20U C29G A36G C46U G58A],≤ 0.5
11,GUUCCGUUGGAGUAAUGGUAACGCGUCUCCCUCCUAAGGAGAACAAUGCGGGAUCGAGUCCCCUACGGAACG [C11A G44C C46A U53A G63C],0.866
12,GUUCCGUUGGAGUAAUGGUAACGCAUCUCCCUCCUAAGGAGAAGAGUGCGGGUUCGUGUCCCGUACGGAACG [C11A G25A C46G A57U],≤ 0.5
13,GUUCCGUUGGAAUAAUGGUAACGCGUCUCCCUCCUAAGGAGAAGACUGCGGGUUCGAGUCCCGUAAGGAACG [C11A G12A C66A],≤ 0.5
14,GUUCCGUUGGAGUAAUGGUAACGCCUCUUCCUCCUAAGGAGAAGACUGCGGGUCCGAGUCCCGUCCGGAUCG [C11A G25C C29U U54C A65C A70U],≤ 0.5
15,GUUCCGUUGGAGUAAUGGUAACGCGUCUCCCUCCUAAGGAAAAGACUGCGGGUUCGAGUCCCGUAGGGAACG [C11A G41A C66G],0.536
16,GUUCCGUUGGAGUAAUGGUAACGCGUCUCCCUCCUAAGGAGAAGACUGAGGGUUCGAGUCCAGUACGGAACG [C11A C49A C62A],≤ 0.5
17,GUUCCGUUGGAGAAAUGGUGACGCGUCUCCCUCCUAAGGAGAAGACUGCGGGUUCGAGUCUCGUACGGCACG [C11A U13A A20G C61U A69C],≤ 0.5
18,GUUCCGUUGGAGUAAUGGUAACACGUCUCUGUCCUAAGGAGAAGACUGCGGGUUCGAGUCCCGUACGGAACG [C11A G23A C30U C31G],≤ 0.5
